KCNK3 inh: human KCNK3 channel inhibitors, primary screen, CHO cells, FluxOR thallium flux, B-score; FluxOR fluorescence; stronger effect = lower value; 0.84% of 340,000 active; AID 602410, 2012; B-score at 10 µM;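 active = B-score under library mean minus 4 SD, starting fluorescence ratio at most library mean plus 5 SD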;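 note: more negative B-score means stronger inhibition of thallium flux through KCNK3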
hERG protect: hERG rescue from dofetilide block, primary screen, cell-based, CHO-hERG, FluxOR thallium flux, dofetilide IC70; Voltage-gated inwardly rectifying potassium channel KCNH2 (Homo sapiens), Q12809; activation (rescue from dofetilide block), less the hit threshold, % at 10 µM; 0.51% of 310,000 active; dofetilide IC70 present; AID 1511, 2009;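 active = activation above the mean of controls blocked by dofetilide plus 5 SD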;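 note: thallium influx through hERG after potassium depolarization seen as dye fluorescence rise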
KCNQ1 block: inhibitors of human KCNQ1 channel, primary screen, cell-based, thallium flux, high-throughput. Potassium voltage-gated channel subfamily KQT member 1 (Homo sapiens), P51787. CHO-K1 KCNQ1, FluxOR thallium flux fluorescence; stronger effect = higher value. B-score at 10 µM. 1.3% of 310,000 active;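 active = compounds whose thallium flux B-score, printed positive for inhibition, exceeds three library SD while starting fluorescence stays within three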;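 note: channel opened by potassium depolarization with thallium stimulus after 20 min compound exposure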
KCNK9 inh: KCNK9 potassium channel inhibitors, primary screen, HEK293 cells, thallium flux; FluxOR thallium flux fluorescence; stronger effect = lower value; B-score at 10 µM; 1.2% of 310,000 active; AID 488922, 2010;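 active = ratio B-score over 3 SD below the library mean, with starting fluorescence within 5 SD of its mean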;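 note: negative B-score means less thallium flux so channel inhibition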
KCC2 mod: KCC2 cotransporter modulators, thallium flux, primary screen, cell-based, HEK293 KCC2, FluoZin-2 fluorescence, MLSMR. B-score of Tl+ flux slope (higher = more flux/activation; lower = inhibition) at 10 µM. 2.2% of 190,000 active. KCC2 cells, thallium flux FluoZin-2 fluorescence. AID 1456, 2008;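 active = thallium flux slope and its plate-corrected score both differing from the plate sample mean at a set confidence after two filtering rounds, in either direction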;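 note: slope of fluorescence scaled to starting intensity during 10 to 20 s after thallium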
KCNQ1 pot: potentiators or activators of KCNQ1 channel, primary screen, cell-based, thallium flux, high-throughput. AID 2648, 2010. 0.35% of 310,000 active. Potassium voltage-gated channel subfamily KQT member 1 (Homo sapiens), P51787. CHO-K1 KCNQ1, thallium flux FluxOR fluorescence; stronger effect = higher value. B-score at 10 µM;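 active = fluorescence ratio B-score, a plate-corrected score, at least three library SD, with initial intensity B-score within 5 SD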
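assay system = KCNQ1-transfected CHO-K1 cells | medium = assay buffer with matched DMSO | probe or stimulus = depolarizing K+/Tl+ stimulus, K2SO4 and Tl2SO4 each 12.5 mM in 5x stock | dosing = single dose | incubation = dye 90 min, compound 20 min, room temperature | detection = kinetic FluxOR fluorescence, 10 s baseline plus 110 s post-stimulus | evaluation = ratio B score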
KCNQ1 inh valid: KCNQ1 potassium channel inhibitors, confirmation, cell-based, Tl flux, duplicate. shares compounds with KCNQ1 block. inhibition, % at 10 µM. 93% of 1,600 active. KCNQ1 cell line, FluxOR thallium flux fluorescence;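 active = primary screen active, with duplicate mean exceeding buffer control mean plus 3 SD of buffer wells, cut at about 28% in these data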;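 note: 0% = buffer control ratio and 100% = XE991 inhibitor control ratio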
CHO Tl flux: thallium flux effects in parental CHO cells, counter-screen for KCNQ1 inhibitor project, cell-based, Tl flux; shares compounds with KCNQ1 block; parental CHO-K1, FluxOR thallium flux fluorescence ratio; stronger effect = lower value; zero means no signal rise above baseline; fluorescence ratio (Tl flux) at 10 µM; 21% of 1,600 active;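 active = mean of duplicate thallium-flux fluorescence ratios in parental host cells more than 5 SD below the buffer control mean, cut at about 0.38 in these data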;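 note: ratio is peak minus minimum fluorescence divided by baseline fluorescence; actives read low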
KCNQ1 ephys val: KCNQ1 channel inhibitors, confirmation, orthogonal assay, cell-based, automated electrophysiology | shares compounds with KCNQ1 block | KCNQ1-CHO cells, automated patch clamp current | calls only at 10 µM | 20% of 490 active;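 active = KCNQ1 current drop exceeding 3 SD of negative control wells, seen in both duplicate runs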;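 note: steady state current during a 2 s step from -80 to +40 mV; negative values mean current inhibition and positive values mean potentiation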
KCNQ2 spec: KCNQ2 channel inhibition, selectivity assay for KCNQ1 inhibitor project, cell-based | 71% of 1,600 active | shares compounds with KCNQ1 block | AID 651746, 2012 | KCNQ2 cells, FluxOR thallium flux fluorescence | inhibition, % at 10 µM;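 active = mean percent inhibition of the KCNQ2 thallium signal more than 5 SD above the buffer-only control wells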;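 note: KCNQ2 expressed in CHO cells; 0% = buffer control wells and 100% = XE-991 inhibitor control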
Target sequence (O88943 whole entry, looked up): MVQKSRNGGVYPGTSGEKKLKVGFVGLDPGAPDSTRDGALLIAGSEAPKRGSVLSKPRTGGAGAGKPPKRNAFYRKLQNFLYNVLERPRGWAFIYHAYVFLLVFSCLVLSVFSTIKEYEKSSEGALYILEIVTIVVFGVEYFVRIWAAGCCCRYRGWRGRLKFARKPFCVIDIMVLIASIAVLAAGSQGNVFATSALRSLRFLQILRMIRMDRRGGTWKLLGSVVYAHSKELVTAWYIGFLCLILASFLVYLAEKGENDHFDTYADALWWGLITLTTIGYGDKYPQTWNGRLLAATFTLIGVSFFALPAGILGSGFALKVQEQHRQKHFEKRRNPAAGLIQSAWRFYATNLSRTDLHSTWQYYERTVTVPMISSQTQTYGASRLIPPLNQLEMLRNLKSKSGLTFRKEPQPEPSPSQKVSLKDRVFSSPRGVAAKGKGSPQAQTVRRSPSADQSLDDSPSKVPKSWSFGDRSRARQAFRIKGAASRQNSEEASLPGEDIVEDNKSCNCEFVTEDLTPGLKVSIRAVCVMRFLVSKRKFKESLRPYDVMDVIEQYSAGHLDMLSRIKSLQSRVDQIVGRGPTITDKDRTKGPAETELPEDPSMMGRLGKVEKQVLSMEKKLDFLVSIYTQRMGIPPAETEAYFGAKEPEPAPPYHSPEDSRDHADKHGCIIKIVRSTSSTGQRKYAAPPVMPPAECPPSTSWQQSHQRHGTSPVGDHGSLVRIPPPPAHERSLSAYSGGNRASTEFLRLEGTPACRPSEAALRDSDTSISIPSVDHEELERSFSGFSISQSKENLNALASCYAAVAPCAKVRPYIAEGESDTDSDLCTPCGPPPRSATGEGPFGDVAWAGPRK
KCNQ1-KCNE1 inh: KCNQ1/KCNE1 channel inhibition, selectivity assay for KCNQ1 inhibitor project, CHO-K1 cells, thallium flux, FluxOR; shares compounds with KCNQ1 block; FluxOR thallium flux fluorescence; inhibition, % at 10 µM; 77% of 1,600 active; AID 652147, 2013;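 active = mean percent inhibition of duplicate wells above the buffer-only control mean plus 3 SD of those controls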;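 note: 0% = buffer only wells and 100% = XE-991 inhibitor control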
KCNK9 inh conf: KCNK9 potassium channel inhibitors, confirmation, HEK293 cells, thallium flux, duplicate | shares compounds with KCNK9 inh | FluxOR thallium flux fluorescence | inhibition, % at 10 µM | 43% of 4,900 active | AID 492992, 2010;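 active = thallium signal inhibited by more than 5 SD of the compound-free buffer control wells, on both duplicate plates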;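 note: 0% = assay buffer control wells without compound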
Kir21 sel: mouse Kir2.1 channel inhibition, confirmation, selectivity assay for KCNK9 modulator project, cell-based, HEK293, thallium flux. shares compounds with KCNK9 inh. Kir2.1 cells, FluxOR thallium flux fluorescence. inhibition, % at 10 µM. 4% of 4,900 active;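 active = thallium signal drop more than 5 SD beyond the mean of the no-compound control wells, seen in both duplicate plates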;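 note: signal is fluorescence rise after thallium addition divided by baseline fluorescence; plate controls were assay buffer only for no effect and full block by chlorpromazine control for full effect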
KCNK9 uninduced: thallium flux in non-induced HEK293 cells, confirmation, counter-screen for KCNK9 inhibitor project, cell-based, second counter screen, non-induced KCNK9-HEK293; shares compounds with KCNK9 inh; FluxOR thallium flux; inhibition, % at 10 µM; 40% of 4,900 active;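 active = thallium signal drop beyond 5 SD of the untreated control mean, on both duplicate plates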;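 note: plate controls were buffer only IC0 wells for no effect and SID17386958 at its maximal inhibitory level for full effect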
KCNK3 inh conf: retest of human KCNK3 channel inhibitors, confirmation, CHO cells, FluxOR thallium flux, triplicate; 99% of 2,400 active; FluxOR fluorescence; 0% buffer, 100% carvedilol maximal block; shares compounds with KCNK3 inh; ratio percent of control, % at 10 µM; AID 651638, 2012;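 active = ratio percent of control, averaged over triplicates, above buffer control mean plus 5 SD, cut at about 64% in these data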;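 note: ratio is the fluorescence rise from min to max over baseline after thallium stimulus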
KCNK3 uninduced: thallium flux inhibition in non-induced cells, primary screen, counter-screen for KCNK3 inhibitor project, cell-based, non-induced KCNK3 line, FluxOR thallium, triplicate; shares compounds with KCNK3 inh; non-induced KCNK3 parental cells; stronger effect = lower value; thallium flux ratio (lower = more inhibition) at 10 µM; 40% of 2,400 active;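 active = thallium flux ratio, averaged over three wells, more than 5 SD below the buffer control mean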;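 note: host cells are CHO cells without KCNK3 induction; ratio is peak minus trough fluorescence over baseline then normalized to buffer controls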
An asterisk follows results filed as active; i = inactive; . = no result shown; + = active, no number. A selection: hits, their analogues and other compounds. The true share with any hit is near 4.1%.

SMILES | KCNK3 inh | hERG protect | KCNQ1 block | KCNK9 inh | KCC2 mod | KCNQ1 pot | KCNQ1 inh valid | CHO Tl flux | KCNQ2 spec | KCNQ1-KCNE1 inh | KCNK9 inh conf | Kir21 sel | KCNK9 uninduced | others
CN(c1ccc(C(=O)NCc2ccc3c(c2)OCO3)cc1)S(=O)(=O)c1ccccc1 | i | -12 | i | i | -0.25 | i | . | . | . | . | . | . | .
Cc1ccc(C(C)C)cc1OCC(=O)NC1CCCCCCC1 | -10* | -8 | 9* | i | . | i | 116* | 0.42 | i | 113%* | . | . | . | KCNQ1 ephys val=i;KCNK3 inh conf=114*;KCNK3 uninduced=i
O=C(c1cnc(N2CCN(c3ccccn3)CC2)c2ccccc12)N1CCN(c2cccc(Cl)c2)CC1 | -9.3* | -3 | 10* | i | 0.4 | i | 102* | 0.38* | 119%* | 130%* | . | . | . | KCNK3 inh conf=97*;KCNK3 uninduced=i
Cc1onc(-c2ccc(Cl)cc2)c1-c1ccnc(SCC(=O)Nc2ccc(C(C)C)cc2)n1 | -11* | -5 | i | -9.6* | -0.86 | i | . | . | . | . | 40%* | i | 29%* | KCNK3 inh conf=115*;KCNK3 uninduced=i
Cc1cccc2c1cnn2C(=O)CCC(=O)N1CC(C)CC(C)C1 (stereo not drawn) | i | -13 | 11* | i | . | i | 25* | 0.48 | 72%* | i | i | i | i
CN(C)CC(C)(C)CNc1ccc(S(=O)(=O)N2CCCC2)cn1 | i | . | . | . | . | . | . | . | . | . | . | . | .
Cc1ccc(NC(=O)c2cc3cccc([N+](=O)[O-])c3[nH]2)cc1 | i | -10 | i | i | 0.3 | i | . | . | . | . | . | . | .
O/N=C(\c1ccc(Cl)cc1Cl)c1ncc(C(F)(F)F)cc1Cl | -9.8* | -11 | i | -13* | 0.56 | i | . | . | . | . | 62%* | i | 44%* | KCNK3 inh conf=97*;KCNK3 uninduced=0.14*
Cc1c(C)c2ccc(OCC(=O)N3CC[C@@]4(O)CCCC[C@H]4C3)c(C)c2oc1=O | i | -11 | i | i | . | i | . | . | . | . | . | . | .
CC(=O)c1cccc(OCc2cc(C(=O)N(C)CCC3CCOCC3)no2)c1 | i | -11 | i | i | . | i | . | . | . | . | . | . | .
CCOc1ccccc1N1CN(C2CCCCC2)CNC1=S | i | -15 | i | i | 0.95 | i | . | . | . | . | . | . | .
COc1ccc(/C=C/C(=O)OCC(=O)Nc2ncc(Cl)cc2Cl)cc1 | i | . | . | . | . | . | . | . | . | . | . | . | .
CCOc1ccccc1N1CCN(c2ncnc3scc(-c4ccc(OC)cc4)c23)CC1 | -9.4* | -35 | 8* | -6.8* | . | i | 142* | 0.35* | 141%* | 174%* | . | . | . | KCNK3 inh conf=140*;KCNK3 uninduced=0.11*
COc1ccc(C=NNC(=O)NN=Cc2ccc(OC)c(OC)c2)cc1OC | i | . | . | . | . | . | . | . | . | . | . | . | .
O=C(N/N=C/c1cc(Br)c(O)c(Br)c1)c1cc2c(ccc3ccccc32)o1 | -11* | -49 | 15* | i | . | i | 160* | 0.32* | 130%* | + | . | . | . | KCNK3 inh conf=136*;KCNK3 uninduced=0.093*
Cc1ccc2c(c1)N(S(=O)(=O)c1cc(-c3onc(C)c3C)ccc1C)CCO2 | -11* | -10 | 7* | -7.5* | . | i | 77* | 0.35* | 106%* | 93%* | . | . | . | KCNK3 inh conf=106*;KCNK3 uninduced=i
CC(C)COc1cccc(-c2cc(C(=O)N/N=C/c3ccncc3)c3ccccc3n2)c1 | -10* | -11 | 14* | i | . | i | 182* | 0.3* | 125%* | + | . | . | . | KCNK3 inh conf=118*;KCNK3 uninduced=0.096*
CCc1ccc(N2C(=O)c3sc4nnc(-c5ccccc5)c(=O)n4c3C2=O)cc1 | i | -6 | i | i | -0.75 | i | . | . | . | . | . | . | .
COc1cccc(CNC(=O)CN(C)S(=O)(=O)c2ccc(Br)s2)c1 | i | -10 | i | i | . | i | . | . | . | . | . | . | .
Cc1ccc(NC(=O)c2cc(-c3cccs3)nc3ccccc23)nc1 | -11* | -20 | 6* | i | 0.029 | i | 88* | 0.37* | 121%* | 196%* | . | . | . | KCNK3 inh conf=111*;KCNK3 uninduced=0.14*

Assay outcomes as filed in PubChem BioAssay.
